Among the data in ChEMBL document CHEMBL4513216, “Probing the Open Global Health Chemical Diversity Library for Multistage-Active Starting Points for Next-Generation Antimalarials” (ACS Infect Dis, 2020) are cytotoxicity values, retold here.

This series can be described thus: Toxicity liver stage against HepG2, at 10uM. Format: cell-based. The arrangement: test concentration 10 uM, cell line HepG2-A16-CD81EGFP. As to conditions: human, HepG2-A16-CD81EGFP cells; read-out: INHIBITION
The method, boiled down: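 Uninfected HepG2-A16-CD81EGFP cells, 3 × 10^3 per well, 1536-well, plated on prespotted compound at 10 μM final, parasite-free screening media added to match infected plates; puromycin 10 μM positive, DMSO 0.5% negative; run in parallel with 48 h PbLuc assay at 37 °C, 5% CO2; viability by CellTiter-Glo luminescence, normalized to controls.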
As for `O=S(=O)(CC1CCCN1S(=O)(=O)C1CC1)c1ccccc1` (stereo unspecified), the cytotoxicity at 10 µM is -5.75%.
The same measure for `COc1ccc(OC)c(C2CC(=O)Nc3nc(N4CCOCC4)sc32)c1` (stereo unspecified): 14.3%.
The value for `CNc1nc2c(s1)C(c1ccc(Cl)cc1Cl)CC(=O)N2` (stereo unspecified) was 7%.
The same measure for `CCn1nc2ccc(S(=O)(=O)N3CCSCC3)cn2c1=O`: 2.4%; for `CC1c2ncc(Cn3cncn3)n2CCN1C(=O)C1CCOCC1` (stereo unspecified): -13%; for `COCCNC(=O)Cn1cc2c(n1)c(C)nn2C(C)C`: -6.24%.
In the case of `CC(=O)c1c(O)ccnc1C(F)(F)F`, the cytotoxicity at 10 µM turned out to be 2.34%.
On to `CNC(=O)C1CN(C(=O)c2ccncc2)CCN(S(C)(=O)=O)C1` (stereo unspecified), for which the cytotoxicity at 10 µM turned out to be 6.67%.
Regarding `Cc1noc(-c2cnc(NC3CC3)nc2-c2ccco2)c1C`, the cytotoxicity at 10 µM came out at 6.38%.
As for `NC(=O)C1CCN(C(=O)NC2CCN(CC3CCCC3)C2)CC1` (stereo unspecified), the cytotoxicity at 10 µM was 13%.
The same measure for `CC(C)CCC(=O)N1CCN(c2ncnc3nc(N)ccc23)CC1`: 8.32%.
With `N#CC1(NC(=O)COc2cc(Cl)cc(Cl)c2)CCOCC1`, the cytotoxicity at 10 µM is -2.53%.
The same measure for `Cn1cc(CC(=O)N2CCCC(c3cc(C(F)(F)F)[nH]n3)C2)cn1` (stereo unspecified): -7.11%.
The same measure for `CCN(C(=O)Cn1cc(NC(=O)C(C)(C)C)cn1)c1ccccc1`: 3.49%; for `COCc1ccccc1C(=O)NCC(c1c(F)cccc1F)N(C)C` (stereo unspecified): -9.75%.
The same measure for `COCCOCCCC(=O)N1CCC(Cc2ccccc2OC)CC1`: 7.28%; for `CN(C)C(CNC(=O)NCc1cc[nH]n1)c1ccco1` (stereo unspecified): -5.47%.
Regarding `CCNC(=O)CNC(=O)Nc1c(F)cc(F)cc1-c1ccccc1`, the cytotoxicity at 10 µM was -7.55%.
The same measure for `NC(=O)NCC1CCCCN1C(=O)c1ccc(Br)s1` (stereo unspecified): -0.147%; for `CC(C)S(=O)(=O)N(C)C(=O)CCc1ccsc1`: 5.2%.
With `OCC(CO)Nc1ccc2c(Cl)ccc(Cl)c2n1`, the cytotoxicity at 10 µM is -3.04%.
The same measure for `CCOCCCC(=O)Nc1cccnc1-n1ccnc1C`: 9.21%.
On to `CC(NC(=O)NCCCn1cccn1)c1cccnc1` (stereo unspecified), for which the cytotoxicity at 10 µM turned out to be 23.1%.
As for `CS(=O)(=O)CCSc1cccc(C#N)c1`, the cytotoxicity at 10 µM was -5.61%.
The same measure for `CC(C)c1cnc(CNc2c(F)cccc2-n2cccn2)o1`: -6.07%; for `Cc1ccn(-c2ccccc2NCc2ncc[nH]2)n1`: -5.95%; for `Cc1noc(C(C)C)c1C(=O)NS(=O)(=O)c1ccc2c(c1)OCCCO2`: -9.06%.
The value for `CC(C)n1nc(CN2CCCC2=O)c2c1CN(C(=O)c1ccc[nH]1)C2` was 5.39%.
For the compound `O=C([C@@H]1COC[C@H]2CN(C3CCCCC3)C[C@H]21)N1CCOCC1`, the cytotoxicity at 10 µM is -107%.
The value for `Cc1ccc(C(=O)N2C[C@@H]3OCCN(CC4CCCC4)[C@@H]3C2)cn1` was -76%; that for `c1ccc(COC[C@@H]2CC[C@H]3[C@H](CCN3c3ncccn3)O2)nc1` was -74.6%; that for `N#CCCNC(=O)c1ccn(-c2ccc3ccccn23)n1` was 3.82%.
The same measure for `CC(C)CN1CCCn2nc(CNC(=O)CN3CCOC3=O)cc2C1`: 0.541%; for `c1ccc(CCc2noc(CN3CCC(N4CCSCC4)CC3)n2)cc1`: -8.01%; for `O=c1[nH]c(-c2ccccn2)nc2c1CCN(S(=O)(=O)N1CCCC1)C2`: 8.85%.
The value for `CC(C)c1noc(CC[C@@H]2CCCN3CCCC[C@H]23)n1` was -0.143%; that for `CN(C)c1nc(NCc2cccnc2N)ncc1F` was -2.11%.
As to `O=c1cc(-c2ccncc2)nc(-c2ccc(CN3CC[C@H](O)C3)cc2)[nH]1`, the cytotoxicity at 10 µM was found to be 4.48%.
The same measure for `CCC(CC)CN1CCCn2nc(CNC(=O)COC)cc2C1`: 2.66%; for `CN1C(=O)CC(C(=O)O)C12CCN(Cc1ccc(Cl)cc1F)CC2` (stereo unspecified): -7.82%.
The same measure for `CCN1CC2(CCN(CCOCCO)CC2)CC(c2ccccc2)C1=O` (stereo unspecified): 42.4%; for `CCn1c(Cn2cncn2)nnc1C1CCN(C(=O)CCSC)CC1`: -13.6%.
For `c1csc(N2CCCN(Cc3noc(C4CC4)n3)CC2)n1`, the cytotoxicity at 10 µM is 3.41%.
The same measure for `CSc1ccc(CN(C)C(=O)c2cc3c([nH]c2=O)CCCC3=O)cc1`: -1.25%; for `COCCCNC(=O)CN(C)C(=O)c1ccc(OC)cc1O`: -10.7%; for `N#Cc1ccsc1NC(=O)CN1CCOC(Cn2cccn2)C1` (stereo unspecified): -5.66%.
The value for `COCCN1CCN(Cc2csc(-c3cnn(C)c3)n2)CC1` was -9.71%; that for `CCNc1cc2c(nn1)CCN(C(=O)c1ccnc(C)n1)C2` was -5.04%; that for `O=S(=O)(CCCN1CCCC(Cn2cncn2)C1)c1ccccc1` (stereo unspecified) was -11.7%.
The value for `CCN(CC)C(=O)NCCc1ccn(-c2ccccc2)n1` was -14%.
`Cc1cc(CN2Cc3ccccc3CC2c2nnc(C)o2)no1` (stereo unspecified): the cytotoxicity at 10 µM turned out to be 2.89%.
The same measure for `CC(C)C(CNC(=O)Nc1cn[nH]c1)N1CCOCC1` (stereo unspecified): -6.83%; for `Cc1ccc(C(=O)N2CCCN(Cc3cscn3)CC2)o1`: -10.6%.
Take `Cc1nn(C)c(N2CCOCC2)c1CNCc1ccc2c(c1)OCO2`: the cytotoxicity at 10 µM was -17.8%.
The same measure for `Cc1nnc(N2CCC(CCN(C)C)CC2)c(C#N)c1C`: -1.33%; for `CCc1noc(C)c1C(=O)N1CCCN(Cc2csc(C)n2)CC1`: -2.81%; for `CC(C)OCCCNC(=O)CS(=O)(=O)Cc1ccc(Cl)c(Cl)c1`: -9.7%.
The value for `O=C(NCCOc1cccc(Cl)c1)C1CC(=O)N(CC2CC2)C1` (stereo unspecified) was -0.98%; that for `O=C(COC(=O)Cc1cccs1)NCc1cccc(NC(=O)C2CC2)c1` was -8.08%.
The same measure for `COC(=O)c1cccc(OCCn2nc(-c3cccs3)oc2=O)c1`: -6.56%; for `CCn1nc2c(cc1=O)CN(Cc1nc(-c3ccsc3)no1)CC2`: -17.1%; for `O=C(c1cccnc1N1CCOCC1)N1CCCC(n2ccnc2)C1` (stereo unspecified): -3.56%.
On to `CCS(=O)(=O)CCN1CCCC1c1noc(C2CC2)n1` (stereo unspecified), for which the cytotoxicity at 10 µM is -6.33%.
As for `CC(O)CN1CCN(C(=O)c2cccc(CC#N)c2)CC1` (stereo unspecified), the cytotoxicity at 10 µM was -3.74%.
Consider `CC(C)c1nnc2n1CCN(CCCS(=O)(=O)c1ccccc1)C2`, for which the cytotoxicity at 10 µM was -12.3%.
The same measure for `CC(C)CC(=O)N1CCC2(CC1)OC(C(N)=O)Cn1ccnc12` (stereo unspecified): -105%; for `O=C1N(c2cncnc2)CCC12CCCN(Cc1cccnc1)C2` (stereo unspecified): -79.6%; for `O=C(NCc1ccco1)[C@H]1CC[C@@H]2[C@@H](CCN2c2ncccn2)O1`: -69.6%.
The value for `Cc1ccc(C(NC(=O)C2CCC(O)CC2)c2cccnc2)cc1C` (stereo unspecified) was 24.2%; that for `CCCC12CN3CC(C)(CN(C1)C3c1[nH]c(=O)[nH]c(=O)c1C)C2=O` (stereo unspecified) was 3.15%; that for `O=C(Nc1ccc(F)cc1)N1C[C@@H]2C[C@H](C(=O)N3CCCC3)[C@H](C1)O2` was 7.06%.
